Data: ChEMBL document CHEMBL1926614, “Substituted thiazoles V. synthesis and antitumor activity of novel thiazolo[2,3-b]quinazoline and pyrido[4,3-d]thiazolo[3,2-a]pyrimidine analogues” (2012)

Columns and labels:
Type in all cases: functional
SK-MEL-5 = assay: Growth inhibition of human SK-MEL-5 cells at 10 uM after 48 hrs by coulter counting; conditions: SK-MEL-5, 48 h, read-out: GI
Procedure, shortened: (§1)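 Single-dose primary screen across the full NCI 60-cell-line panel. Stocks were made in DMSO and diluted in PBS to a final DMSO below 1%. Cultures at 6 × 10⁴ cells/ml were run in duplicate wells alongside PBS/DMSO vehicle controls at 37 °C in humidified 5% CO₂. Data were expressed as percent growth of treated cells.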

SK-MEL-28 = assay: Growth inhibition of human SK-MEL-28 cells at 10 uM after 48 hrs by coulter counting; conditions: SK-MEL-28, 48 h, read-out: GI; procedure, shortened: as §1
HOP-62 = assay: Growth inhibition of human HOP62 cells at 10 uM after 48 hrs by coulter counting; conditions: HOP-62, 48 h, read-out: GI; procedure, shortened: as §1
KM12 = assay: Growth inhibition of human KM12 cells at 10 uM after 48 hrs by coulter counting; conditions: KM12, 48 h, read-out: GI; procedure, shortened: as §1
BT-549 = assay: Growth inhibition of human BT549 cells at 10 uM after 48 hrs by coulter counting; conditions: BT-549, 48 h, read-out: GI; procedure, shortened: as §1
SF-295 = assay: Growth inhibition of human SF295 cells at 10 uM after 48 hrs by coulter counting; conditions: SF-295, 48 h, read-out: GI; procedure, shortened: as §1
CCRF-CEM = assay: Growth inhibition of human CCRF-CEM cells at 10 uM after 48 hrs by coulter counting; conditions: read-out: GI; procedure, shortened: as §1
NCI-H226 = assay: Growth inhibition of human NCI-H226 cells at 10 uM after 48 hrs by coulter counting; conditions: NCI-H226, 48 h, read-out: GI; procedure, shortened: as §1
MOLT-4 = assay: Growth inhibition of human MOLT4 cells at 10 uM after 48 hrs by coulter counting; conditions: MOLT-4, 48 h, read-out: GI; procedure, shortened: as §1
[1] = Growth inhibition of human NCI-322M cells at 10 uM after 48 hrs by coulter counting; conditions: read-out: GI; procedure, shortened: as §1
SK-MEL-2 = assay: Growth inhibition of human SK-MEL-2 cells at 10 uM after 48 hrs by coulter counting; conditions: SK-MEL-2, 48 h, read-out: GI; procedure, shortened: as §1
NCI/ADR-RES = assay: Growth inhibition of human NCI/ADR-RES cells at 10 uM after 48 hrs by coulter counting; conditions: read-out: GI; procedure, shortened: as §1
DU-145 = assay: Growth inhibition of human DU145 cells at 10 uM after 48 hrs by coulter counting; conditions: DU-145, 48 h, read-out: GI; procedure, shortened: as §1
K562 = assay: Growth inhibition of human K562 cells at 10 uM after 48 hrs by coulter counting; conditions: K562, 48 h, read-out: GI; procedure, shortened: as §1
ACHN = assay: Growth inhibition of human ACHN cells at 10 uM after 48 hrs by coulter counting; conditions: read-out: GI; procedure, shortened: as §1
NCI-H460 = assay: Growth inhibition of human NCI-H460 cells at 10 uM after 48 hrs by coulter counting; conditions: NCI-H460, 48 h, read-out: GI; procedure, shortened: as §1
LOX IMVI = assay: Growth inhibition of human LOXIMVI cells at 10 uM after 48 hrs by coulter counting; conditions: read-out: GI; procedure, shortened: as §1
M14 = assay: Growth inhibition of human M14 cells at 10 uM after 48 hrs by coulter counting; conditions: M14, 48 h, read-out: GI; procedure, shortened: as §1
MCF7 = assay: Growth inhibition of human MCF7 cells at 10 uM after 48 hrs by coulter counting; conditions: MCF7, 48 h, read-out: GI; procedure, shortened: as §1
HCC 2998 = assay: Growth inhibition of human HCC2998 cells at 10 uM after 48 hrs by coulter counting; conditions: HCC 2998, 48 h, read-out: GI; procedure, shortened: as §1
UO-31 = assay: Growth inhibition of human UO31 cells at 10 uM after 48 hrs by coulter counting; conditions: UO-31, 48 h, read-out: GI
Procedure, shortened: (§2)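 Single-dose screen in the NCI 60 human tumor cell line panel (nine subpanels). Compounds dissolved in DMSO and diluted in phosphate buffered saline, keeping final DMSO below 1%. Added in duplicate wells to cells at 6 × 10⁴ cells/ml. Controls held PBS and DMSO at matching dilutions. Incubated at 37 °C, humidified, 5% CO₂. Reported as percent growth of treated cells.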

EKVX = assay: Growth inhibition of human EKVX cells at 10 uM after 48 hrs by coulter counting; conditions: read-out: GI; procedure, shortened: as §1
NCI-H522 = assay: Growth inhibition of human NCI-H522 cells at 10 uM after 48 hrs by coulter counting; conditions: NCI-H522, 48 h, read-out: GI; procedure, shortened: as §1
HL-60(TB) = assay: Growth inhibition of human HL-60(TB) cells at 10 uM after 48 hrs by coulter counting; conditions: HL-60, 48 h, read-out: GI
Procedure, shortened: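 Test compound was dissolved in DMSO and diluted in phosphate-buffered saline to a final DMSO level below 1%. Dilutions were plated in duplicate with cell culture at 6 × 10⁴ cells/ml. Vehicle controls held PBS and DMSO at matching dilutions. Incubation was at 37 °C, humidified, under 5% CO₂. Data were reported as percent growth of treated cells.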

MDA-MB-435 = assay: Growth inhibition of human MDA-MB-435 cells at 10 uM after 48 hrs by coulter counting; conditions: MDA-MB-435, 48 h, read-out: GI; procedure, shortened: as §1
NCI-H23 = assay: Growth inhibition of human NCI-H23 cells at 10 uM after 48 hrs by coulter counting; conditions: NCI-H23, 48 h, read-out: GI; procedure, shortened: as §1
RPMI-8226 = assay: Growth inhibition of human RPMI8226 cells at 10 uM after 48 hrs by coulter counting; conditions: RPMI-8226, 48 h, read-out: GI; procedure, shortened: as §1
HT-29 = assay: Growth inhibition of human HT-29 cells at 10 uM after 48 hrs by coulter counting; conditions: HT-29, 48 h, read-out: GI; procedure, shortened: as §1
T47D = assay: Growth inhibition of human T47D cells at 10 uM after 48 hrs by coulter counting; conditions: read-out: GI; procedure, shortened: as §2
A498 = assay: Growth inhibition of human A498 cells at 10 uM after 48 hrs by coulter counting; conditions: A498, 48 h, read-out: GI; procedure, shortened: as §1
OVCAR-4 = assay: Growth inhibition of human OVCAR4 cells at 10 uM after 48 hrs by coulter counting; conditions: OVCAR-4, 48 h, read-out: GI; procedure, shortened: as §1
UACC-257 = assay: Growth inhibition of human UACC257 cells at 10 uM after 48 hrs by coulter counting; conditions: UACC-257, 48 h, read-out: GI; procedure, shortened: as §2
SNB-19 = assay: Growth inhibition of human SNB19 cells at 10 uM after 48 hrs by coulter counting; conditions: SNB-19, 48 h, read-out: GI; procedure, shortened: as §1
U-251 = assay: Growth inhibition of human U251 cells at 10 uM after 48 hrs by coulter counting; conditions: U-251, 48 h, read-out: GI; procedure, shortened: as §2
A549 = assay: Growth inhibition of human A549 cells at 10 uM after 48 hrs by coulter counting; conditions: A549, 48 h, read-out: GI; procedure, shortened: as §1
IGROV-1 = assay: Growth inhibition of human IGROV1 cells at 10 uM after 48 hrs by coulter counting; conditions: IGROV-1, 48 h, read-out: GI; procedure, shortened: as §1
HCT-116 = assay: Growth inhibition of human HCT116 cells at 10 uM after 48 hrs by coulter counting; conditions: HCT-116, 48 h, read-out: GI; procedure, shortened: as §1
SF-268 = assay: Growth inhibition of human SF268 cells at 10 uM after 48 hrs by coulter counting; conditions: SF-268, 48 h, read-out: GI; procedure, shortened: as §1
SNB-75 = assay: Growth inhibition of human SNB75 cells at 10 uM after 48 hrs by coulter counting; conditions: SNB-75, 48 h, read-out: GI; procedure, shortened: as §1
CAKI-1 = assay: Growth inhibition of human Caki1 cells at 10 uM after 48 hrs by coulter counting; conditions: CAKI-1, 48 h, read-out: GI; procedure, shortened: as §1
UACC-62 = assay: Growth inhibition of human UACC62 cells at 10 uM after 48 hrs by coulter counting; conditions: UACC-62, 48 h, read-out: GI; procedure, shortened: as §2
SF-539 = assay: Growth inhibition of human SF539 cells at 10 uM after 48 hrs by coulter counting; conditions: SF-539, 48 h, read-out: GI; procedure, shortened: as §1

COc1ccc(/C=C2\CCCC3=C2N=C2SC=CN2C3c2ccc(OC)cc2)cc1 (configuration not stated) gave an inhibition of growth at 10 µM (SK-MEL-5) of over 10%, an inhibition of growth at 10 µM (SK-MEL-28) of over 10% and an inhibition of growth at 10 µM (HOP-62) of over 10%. It also gave an inhibition of growth at 10 µM (KM12) of over 10%, an inhibition of growth at 10 µM (BT-549) of over 10% and an inhibition of growth at 10 µM (SF-295) of over 10%. For the same compound, the inhibition of growth at 10 µM (CCRF-CEM) was over 10%, the inhibition of growth at 10 µM (NCI-H226) was 21.6% and the inhibition of growth at 10 µM (MOLT-4) was 14.4%. For the same compound, the inhibition of growth at 10 µM [1] was over 10%, the inhibition of growth at 10 µM (SK-MEL-2) was over 10% and the inhibition of growth at 10 µM (NCI/ADR-RES) was over 10%. It also gave an inhibition of growth at 10 µM (DU-145) of over 10%, an inhibition of growth at 10 µM (K562) of over 10% and an inhibition of growth at 10 µM (ACHN) of over 10%. It also gave an inhibition of growth at 10 µM (NCI-H460) of over 10%, an inhibition of growth at 10 µM (LOX IMVI) of over 10% and an inhibition of growth at 10 µM (M14) of 18.8%. For the same compound, the inhibition of growth at 10 µM (MCF7) was over 10%, the inhibition of growth at 10 µM (HCC 2998) was over 10% and the inhibition of growth at 10 µM (UO-31) was 32%. The inhibition of growth at 10 µM (EKVX) was 12.5%, the inhibition of growth at 10 µM (NCI-H522) was over 10% and the inhibition of growth at 10 µM (HL-60(TB)) was over 10%. The inhibition of growth at 10 µM (MDA-MB-435) was 15.4%, the inhibition of growth at 10 µM (NCI-H23) was over 10% and the inhibition of growth at 10 µM (RPMI-8226) was 21%. It also gave an inhibition of growth at 10 µM (HT-29) of over 10%, an inhibition of growth at 10 µM (T47D) of over 10% and an inhibition of growth at 10 µM (A498) of over 10%. The inhibition of growth at 10 µM (OVCAR-4) was 15.4%, the inhibition of growth at 10 µM (UACC-257) was over 10% and the inhibition of growth at 10 µM (SNB-19) was over 10%. The inhibition of growth at 10 µM (U-251) was over 10%, the inhibition of growth at 10 µM (A549) was over 10% and the inhibition of growth at 10 µM (IGROV-1) was over 10%. For the same compound, the inhibition of growth at 10 µM (HCT-116) was 17.6%, the inhibition of growth at 10 µM (SF-268) was over 10% and the inhibition of growth at 10 µM (SNB-75) was over 10%. The inhibition of growth at 10 µM (CAKI-1) was 11.3%, the inhibition of growth at 10 µM (UACC-62) was over 10% and the inhibition of growth at 10 µM (SF-539) was over 10%.
